pKi: −log10 of the molar value.
Columns and labels:
[1] = target: T1, Adenosine receptor A2b (Homo sapiens, UniProt P29275); test: Displacement of [3H]PSB-603 from recombinant human A2B adenosine receptor expressed in CHO cell membranes measured after 75 mins in presence of adenosine deaminase by liquid scintillation counting method
T1 sequence (P29275 whole entry): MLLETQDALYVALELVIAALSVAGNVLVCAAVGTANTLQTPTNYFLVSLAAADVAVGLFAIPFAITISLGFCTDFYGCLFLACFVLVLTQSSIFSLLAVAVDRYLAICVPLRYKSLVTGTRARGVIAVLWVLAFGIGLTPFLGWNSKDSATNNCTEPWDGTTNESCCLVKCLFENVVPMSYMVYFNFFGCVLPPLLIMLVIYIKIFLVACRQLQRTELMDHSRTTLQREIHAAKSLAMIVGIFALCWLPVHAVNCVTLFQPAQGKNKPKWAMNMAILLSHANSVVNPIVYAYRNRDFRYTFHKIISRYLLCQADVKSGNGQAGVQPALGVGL
Procedure, shortened: (§1)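 Competition binding on membranes of cells recombinantly expressing the human receptor (CHO or HEK cells), with tritiated radioligand per subtype: [3H]PSB-603 for A2B, [3H]MSX-2 for A2A, [3H]CCPA for A1, [3H]PSB-11 for A3. Ki ± SEM from n = 3, some from extrapolated curves. Weak binders are reported as % inhibition of radioligand binding at 1 μM.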

[2] = target: Adenosine receptor A2a (Homo sapiens, UniProt P29274); test: Displacement of [3H]MSX-2 from recombinant human A2A adenosine receptor expressed in CHO cell membranes measured after 30 mins in presence of adenosine deaminase by liquid scintillation counting method; procedure, shortened: as §1
Adenosine receptor A2a, sequence (P29274 whole entry): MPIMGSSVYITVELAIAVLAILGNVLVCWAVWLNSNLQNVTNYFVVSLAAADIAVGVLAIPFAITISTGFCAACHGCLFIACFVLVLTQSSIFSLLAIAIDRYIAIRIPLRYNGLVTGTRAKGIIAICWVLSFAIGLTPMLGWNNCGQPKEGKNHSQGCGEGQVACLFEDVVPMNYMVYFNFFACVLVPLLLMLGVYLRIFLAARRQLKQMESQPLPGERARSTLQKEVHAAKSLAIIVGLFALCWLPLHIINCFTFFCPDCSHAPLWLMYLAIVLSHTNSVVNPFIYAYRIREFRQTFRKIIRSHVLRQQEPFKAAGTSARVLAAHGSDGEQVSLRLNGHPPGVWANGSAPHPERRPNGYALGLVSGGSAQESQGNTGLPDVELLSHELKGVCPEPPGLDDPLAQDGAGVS

[3] = target: T2, Adenosine receptor A1 (Homo sapiens, UniProt P30542); test: Displacement of [3H]CCPA from recombinant human A1 adenosine receptor expressed in CHO cell membranes measured after 90 mins in presence of adenosine deaminase by liquid scintillation counting method; procedure, shortened: as §1
T2 sequence (P30542 whole entry): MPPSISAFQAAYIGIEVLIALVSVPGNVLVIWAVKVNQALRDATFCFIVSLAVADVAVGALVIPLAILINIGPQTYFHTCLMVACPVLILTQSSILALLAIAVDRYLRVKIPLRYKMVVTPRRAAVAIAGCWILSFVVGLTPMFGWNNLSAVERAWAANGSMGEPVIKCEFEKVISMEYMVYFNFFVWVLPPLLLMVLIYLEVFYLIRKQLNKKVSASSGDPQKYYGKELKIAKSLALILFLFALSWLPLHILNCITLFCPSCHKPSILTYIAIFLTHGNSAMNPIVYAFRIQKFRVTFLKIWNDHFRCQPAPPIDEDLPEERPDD

[4] = target: T3, Adenosine receptor A3 (Homo sapiens, UniProt P0DMS8); test: Displacement of [3H]PSB-11 from recombinant human A3 adenosine receptor expressed in CHO cell membranes measured after 45 mins in presence of adenosine deaminase by liquid scintillation counting method; procedure, shortened: as §1
T3 sequence (P0DMS8 whole entry): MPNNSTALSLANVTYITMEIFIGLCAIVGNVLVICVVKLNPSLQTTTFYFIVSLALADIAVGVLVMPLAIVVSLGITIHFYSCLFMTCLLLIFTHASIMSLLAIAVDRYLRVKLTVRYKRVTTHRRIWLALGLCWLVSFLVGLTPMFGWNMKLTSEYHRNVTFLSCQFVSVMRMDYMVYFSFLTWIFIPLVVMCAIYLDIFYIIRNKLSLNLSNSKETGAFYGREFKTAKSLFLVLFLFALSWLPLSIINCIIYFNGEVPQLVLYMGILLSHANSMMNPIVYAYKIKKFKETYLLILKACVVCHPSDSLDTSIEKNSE

[5] = target: T4, Adenosine receptor A1 (Mus musculus, UniProt Q60612); test: Displacement of [3H]CCPA from recombinant mouse A1 adenosine receptor expressed in CHO cell membranes measured after 90 mins in presence of adenosine deaminase by liquid scintillation counting method
T4 sequence (Q60612 whole entry): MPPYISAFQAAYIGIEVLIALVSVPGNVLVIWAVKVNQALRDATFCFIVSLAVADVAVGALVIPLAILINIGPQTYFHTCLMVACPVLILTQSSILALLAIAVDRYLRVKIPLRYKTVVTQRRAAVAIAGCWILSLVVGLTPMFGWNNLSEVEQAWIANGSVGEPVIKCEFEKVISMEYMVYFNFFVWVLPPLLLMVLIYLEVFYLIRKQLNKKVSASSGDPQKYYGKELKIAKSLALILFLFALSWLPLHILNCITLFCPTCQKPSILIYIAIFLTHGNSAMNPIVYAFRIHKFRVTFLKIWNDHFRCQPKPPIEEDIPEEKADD

[6] = target: T5, Adenosine receptor A1 (Homo sapiens) (UniProt P30542); test: Displacement of [3H]CCPA from recombinant human A1 adenosine receptor expressed in CHO cell membranes at 1 uM measured after 90 mins in presence of adenosine deaminase by liquid scintillation counting method relative to control
T5 sequence (whole entry): T2 sequence (P30542 whole entry)
Procedure, shortened: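 Single-point competition binding at human AR subtype membranes, each against its own tritiated radioligand. The test compound is given at 1 μM, and the result is reported as percent inhibition of radioligand binding. The radioligand-specific footnotes give n = 3.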

[7] = species on record: Homo sapiens; test: Selectivity index, ratio of Ki for displacement of [3H]PSB-11 from recombinant human A3 adenosine receptor expressed in CHO cell membranes to Ki for displacement of [3H]PSB-603 from recombinant human A2B adenosine receptor expressed in CHO cell membranes
[8] = target: T6, Adenosine receptor A3 (Mus musculus) (UniProt Q61618); test: Displacement of [3H]NECA from recombinant mouse A3 adenosine receptor expressed in CHO cell membranes at 1 uM measured after 180 mins in presence of adenosine deaminase by liquid scintillation counting method relative to control
T6 sequence (whole entry): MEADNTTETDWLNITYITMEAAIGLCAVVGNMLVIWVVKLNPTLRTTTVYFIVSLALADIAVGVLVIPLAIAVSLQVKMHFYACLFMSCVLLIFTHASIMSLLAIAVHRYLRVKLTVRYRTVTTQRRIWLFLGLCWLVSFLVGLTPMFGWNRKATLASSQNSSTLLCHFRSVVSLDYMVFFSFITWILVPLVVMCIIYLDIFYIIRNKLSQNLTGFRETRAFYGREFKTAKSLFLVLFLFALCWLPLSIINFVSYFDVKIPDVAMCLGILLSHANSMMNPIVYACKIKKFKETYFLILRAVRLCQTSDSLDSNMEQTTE

[9] = target: T7, Adenosine receptor A2b (Homo sapiens) (UniProt P29275); test: Competitive antagonist activity at recombinant human A2B adenosine receptor expressed in CHO cells assessed as reduction in NECA-induced […] cAMP accumulation preincubated for 10 mins followed by NECA stimulation for 15 mins […] and measured after 15 mins; assay type: functional, cell-based
T7 sequence (whole entry): T1 sequence (P29275 whole entry)

Row | pKi [1] | pKi [2] | pKi [3] | pKi [4] | pKi [5] | inhibition [6] | inhibition [8] | Kb [9] | SMILES | Ratio Ki [7]
1 | 8.72 | < 6.00 | < 6.00 | < 6.00 | 5.82 | 22% | -0.833% | 1.61 nM | CCCn1c(=O)c2[nH]c(-c3ccc(S(=O)(=O)N4CCN(c5ccc(Cl)cc5)CC4)cc3)nc2n(C)c1=O | > 520
2 | 9.20 | < 6.00 | < 6.00 | < 6.00 | < 6.52 | 34% | -2% | 0.167 nM | CCCn1c(=O)[nH]c2nc(-c3ccc(S(=O)(=O)N4CCN(c5cccc(F)c5)CC4)cc3)[nH]c2c1=O | > 1580
3 | 10.08 | < 6.00 | < 6.00 | < 6.00 | < 6.00 | 13% | 8% | 0.0598 nM | CCCn1c(=O)[nH]c2nc(-c3ccc(S(=O)(=O)N4CCN(c5ccc(Br)cc5)CC4)cc3)[nH]c2c1=O | > 12000

— ChEMBL document CHEMBL4346653, “A2B Adenosine Receptor Antagonists with Picomolar Potency” (J Med Chem, 2019)
